Measured values of several laboratories.
Protocols differ between the studies behind these lines.
CDK2 with cyclin A2: Cyclin-dependent kinase 2, with cyclin A2 (CDK2, Homo sapiens, UniProt P24941)
CDK2: Cyclin-dependent kinase 2 (CDK2, Homo sapiens, UniProt P24941)
CTSB: Cathepsin B (CTSB, Homo sapiens, UniProt P07858)
LGALS4 C-terminal domain: Galectin-4, C-terminal domain (LGALS4, Homo sapiens, UniProt P56470)
PIM1: Serine/threonine-protein kinase pim-1 (PIM1, Homo sapiens, UniProt P11309)

SMILES	target	effect on	action	technique	measurement	result
CC(=O)c1nn(-c2ccc(C)cc2)/c(=N/N=C(\C)c2ccc(NC(=O)c3ccccc3)cc2)s1	Cyclin-dependent kinase 8, with cyclin C (CDK8, Homo sapiens, UniProt P49336)	enzyme activity	inhibitor		IC50	0.267 µM
CC(=O)Nc1c(N)nc(SCC(=O)N/N=C/c2ccc([N+](=O)[O-])cc2)[nH]c1=O	CDK2 with cyclin A2	enzyme activity	inhibitor		IC50	0.189 µM
NCCCNc1ncnc2c1ncn2[C@@H]1O[C@H](CN(CC#Cc2cccc(C(N)=O)c2)CC[C@H](N)C(=O)O)[C@@H](O)[C@H]1O	Nicotinamide N-methyltransferase (NNMT, Homo sapiens, UniProt P40261)	enzyme activity	inhibitor	fluorescence	IC50	0.15 µM
Nc1ccccc1NC(=O)c1ccc(CNc2ccc(NC3=C(Cl)C(=O)c4cccnc4C3=O)cc2)cc1	M-phase inducer phosphatase 3 (Homo sapiens, UniProt P30307)	enzyme activity	inhibitor		IC50	0.23 µM
O=C(O)Cc1csc(NC(=O)c2cc3ccccc3[nH]2)n1	CDK2	enzyme activity	inhibitor	ELISA	IC50	1.71 µM
COc1cc(N2CCC(N3CCN(C)CC3)CC2)ccc1Nc1ncc(Cl)c(Nc2ccccc2P(C)(C)=O)n1	Multidrug and toxin extrusion protein 1 (SLC47A1, Homo sapiens, UniProt Q96FL8)	transporter uptake	inhibitor		Ki	0.78 µM
CC(C)Oc1ccc(S(=O)(=O)c2ccc(Oc3cc(OCC(N)=O)c(C(=O)C(Cl)Cl)cc3[N+](=O)[O-])cc2)cc1	[Pyruvate dehydrogenase (acetyl-transferring)] kinase isozyme 4, mitochondrial (PDK4, Homo sapiens, UniProt Q16654)	enzyme activity	inhibitor	ATP luminescence	IC50	17.2 µM
CCOC(=O)/C=C/C(=O)[C@H](CC(C)C)NC(=O)[C@H](Cc1ccccc1)NC(=O)[C@H](Cc1ccccc1)N=[N+]=[N-] (mixture of isomers)	CTSB	enzyme activity	inhibitor		IC50	0.32 µM
CC(=O)NC1C(OC2C(O)C(CO)OC(OC3C(CO)OC(O)C(O)C3O)C2OC2OC(C)C(O)C(O)C2O)OC(CO)C(O)C1O (stereo not drawn)	LGALS4 C-terminal domain	binding		NMR	Kd	63 µM
C[C@H]1C[C@H]2[C@@H]3CCC4=CC(=O)C=C[C@]4(C)[C@@]3(Cl)[C@@H](O)C[C@]2(C)[C@@]1(O)C(=O)CO	ADGRG3 (Homo sapiens, UniProt Q86Y34)	β-arrestin recruitment	agonist		EC50	3.49 µM
CCOc1nc(-c2cccc(O)c2)cc(-c2cc3cc(OC)ccc3nc2N2CCOCC2)c1C#N	PIM1	enzyme activity	inhibitor		IC50	0.11 µM
CCOC(=O)[C@H]1O[C@@H]1C(=O)N[C@@H](CC(C)C)C(=O)NCCC(C)C	CTSB	enzyme activity	inhibitor		IC50	0.012 µM
COc1ccc2[nH]c(C(=O)Nc3nc(CC(=O)O)cs3)cc2c1	CDK2	enzyme activity	inhibitor	ELISA	IC50	3.19 µM
CC(C)C[C@H](NC(=O)[C@H](Cc1ccccc1)NC(=O)OCc1ccccc1)C(=O)C=O	CTSB	enzyme activity	inhibitor		IC50	4.36 µM
CCCOc1nc(-c2cccc(O)c2)cc(-c2cc3cc(OC)ccc3nc2N2CCOCC2)c1C#N	PIM1	enzyme activity	inhibitor		IC50	0.095 µM
Cc1ccc2oc(=O)cc(NCCO)c2c1	Alpha-1A adrenergic receptor (Adra1a, Rattus norvegicus, UniProt P43140)	calcium signal	antagonist		IC50	1820 µM
CC1OC(OC2C(OC3C(CO)OC(O)C(O)C3O)OC(CO)C(O)C2OC2OC(CO)C(O)C(O)C2O)C(O)C(O)C1O (stereo not drawn)	LGALS4 C-terminal domain	binding		NMR	Kd	170 µM
CC(=O)Nc1c(N)nc(SCC(=O)NN)[nH]c1=O	CDK2 with cyclin A2	enzyme activity	inhibitor		IC50	0.172 µM
